Data on 84 variants can be found in the RNAGym collection of RNA variant scans (doi:10.1126/science.aae0568).

First the molecules themselves.
B1: tRNA (parent)
chain: GUUCCGUUGGCGUAAUGGUAACGCGUCUCCCUCCUAAGGAGAAGACUGCGGGUUCGAGUCCCGUACGGAACG

This sample holds only a part of the variants without activity.

The variants in this data set derive from B1. The data set is described as follows: yeast fitness relative to wild type (ratio to wild type); higher = fitter; tRNA-Arg(CCU), competitive growth, 37 C, YPD. Summed up:
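The tRNA-Arg(CCU) gene variants were made by chemical synthesis with a 3% per-site mutation rate at 69 sites and inserted at the native genomic locus of Saccharomyces cerevisiae. After pooling, the strains were competed in YPD at 37°C for 24 hours in six parallel replicates. Gene amplicons from the start population and each end population were read by 100-nucleotide paired-end sequencing, and Darwinian fitness relative to wild type was taken from genotype frequency changes. Genotypes needed ≥ 100 starting reads, and estimates < 0.5 were set to 0.5.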
In the case of C5A C11U C30A A57G, the yeast fitness is at most 0.5.
For C5A C30G C31G A65C the value was at most 0.5.
For C5A C11A U59A C60G the value was at most 0.5; for C5A C22U G39A C61U, 0.503; for C5A A40C A69U, 0.539.
For C5A C11A A42U U53A A57C A65G the value was at most 0.5; for C5A C24G C29G A40C, at most 0.5.
As to C5A A37G G51C C61G, the yeast fitness is at most 0.5.
As for C5A A70C, the figure is 0.982; as for C5A A70U, 0.822.
For C5A A42U the value was 0.767.
Turning to C5A A42C, the yeast fitness turned out to be 0.842.
For C5A A42G the value was 0.964; for C5A A43C A65U, at most 0.5.
C5A A69G: the yeast fitness was determined as 0.908.
For C5A C11G A42U U53A the value was at most 0.5; for C5A C22U A57G, 0.612; for C5A C22U G51C, at most 0.5.
For C5A C22U C27G C30G A45U C62A the value was at most 0.5; for C5A C11G C33A G38A, 0.552; for C5A A45G, 0.937.
As for C5A A45U, the figure is 0.877; as for C5A A42C G63A, at most 0.5.
On to C5A A42C G63C, for which the yeast fitness was at most 0.5.
Turning to C5A C22G U26A A57C G67A A69U, the yeast fitness was at most 0.5.
As for C5A A21G C31A, the yeast fitness came to 0.642.
Take C5A C24U C46A: the yeast fitness came out at 0.519.
For C5A A21G U32G the value was at most 0.5; for C5A A36G, 0.886; for C5A C24U G25C C30G G50C G56A A65U, at most 0.5.
For C5A A36C C46G the value was 0.532; for C5A C30A A57G, 0.565.
Turning to C5A A43G C55U C66G, the yeast fitness is at most 0.5.
For C5A A43C A69U A70C the value was 0.769; for C5A A40U A65U, 0.636.
For the variant C5A C22A C33U A36C, the yeast fitness is 0.502.
Regarding C5A A43U, the yeast fitness was found to be 0.783.
On to C5A A43G, for which the yeast fitness amounted to 0.903.
As for C5A A43C, the figure is 0.987; as for C5A C29G G41A A43U, 0.659; as for C5A C27U C46U, 0.739.
For C5A C11U C34A A40U A42U G68A the value was at most 0.5; for C5A C22A C24A U26C, at most 0.5.
For the variant C5A C29G A36U A43G, the yeast fitness was at most 0.5.
On to C5A C30G, for which the yeast fitness was 0.608.
For C5A C30A the value was 0.767.
In the case of C5A C24G A70U, the yeast fitness is at most 0.5.
For C5A A40U G67A the value was 0.659; for C5A C24G A65U, 0.694.
As for C5A A21C C30G C55G A70G, the figure is at most 0.5; as for C5A C24G U26A C29G A43U, at most 0.5; as for C5A C11G A45C C66G G68C, at most 0.5.
As for C5A C22U G39A A69U, the figure is at most 0.5; as for C5A A21G A65U, 0.655.
As to C5A A37U A57G G63C, the yeast fitness came to 0.733.
For C5A C30A C31G A37U C55U A57C C61A the value was 0.55; for C5A A40C G41A C46U G52C, at most 0.5.
On to C5A C22A, for which the yeast fitness is 0.831.
Regarding C5A C27U G39A A40G, the yeast fitness came out at 0.577.
For C5A C29A A45U C62G C66G the value was at most 0.5; for C5A A57G, 0.767; for C5A A57C, 0.719.
As for C5A C29A A57G, the figure is at most 0.5; as for C5A A21G C24U A45U A57U, 0.603; as for C5A A21U C24U C27G C55U, at most 0.5.
For C5A C29U A36U C66U G67A the value was at most 0.5; for C5A C11G, 0.657; for C5A C11U, 0.856.
For the variant C5A C11G G17A A37U C49A, the yeast fitness was at most 0.5.
As for C5A C24U G67U A69C, the figure is 0.517; as for C5A C24G A65G C66U, at most 0.5.
As for C5A C22U C29U A42U, the figure is at most 0.5; as for C5A C22G C29G C31G, 0.627.
With C5A C11G A21U C60G G67A, the yeast fitness was at most 0.5.
As for C5A C11G A57G, the figure is at most 0.5; as for C5A A21C C34G C60G A70G, at most 0.5; as for C5A C11G C29U A36U G50C U54G, at most 0.5.
Turning to C5A C24U C62A A69C, the yeast fitness is at most 0.5.
As for C5A C22G C24G C31U A43U G48A, the figure is 0.544; as for C5A C27U G39C C49U, 0.526.
With C5A A21U G50A, the yeast fitness was at most 0.5.
Turning to C5A C24U U35C, the yeast fitness is at most 0.5.
As for C5A C11G G38C G58C, the figure is at most 0.5; as for C5A A37G A65U, 0.532.
